Screens deposited in PubChem by The Scripps Research Institute Molecular Screening Center.
Most compounds without a hit are left out; they make up all but 1.8% or so of the library.
SIAE primary = human SIAE inhibitors, primary screen, biochemical, fluorescence polarization, FP-Rh probe, 1536-well HTS | Sialate O-acetylesterase (Homo sapiens), Q9HAT2 | SIAE FP-Rh probe binding | inhibition, % at 9.66 µM | 370,000 tested, 0.69% active | AID 1053197, 2014;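 active = inhibition above a cutoff: mean of compounds within the control limits plus 3 SD of those, cut at about 17% in these data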;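 also: 0% = plate median of compound wells and 100% = probe without SIAE protein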
DDE Tn7 FP inh = inhibitors of Tn7 peptide binding to fibrin DD(E), primary screen, biochemical, fluorescence polarization, human fibrin, Tn7 probe | Fibrinogen beta chain (Homo sapiens), P02675 | FP displacement of FITC-Tn7 peptide from fibrin DD(E); 0% = median of compound wells per plate | inhibition, % at 8.3 µM | 370,000 tested, 0.13% active | AID 720508, 2013;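 active = inhibition above the mean of compounds falling within the control limits plus 3 SD of them, cut at about 14% in these data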;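 also: 0% = plate median of compound wells and 100% = 10 µM Aha-Tn7 peptide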
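Assay system: Fibrin-DD(E) protein isolated from polymerized human fibrin clots; read-out basis: percent inhibition; medium: Tris/NaCl/CaCl2 buffer, pH 7.8; signal: FP measurement; incubation: 10 min plus 3 h, room temperature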
HTRA1 inh = HTRA1 serine protease inhibitors, primary screen, biochemical, fluorescence polarization, HTS | Q92743 | recombinant HTRA1, FP-rhodamine activity-based probe | inhibition, % at 5.96 µM | 340,000 tested, 0.5% active | AID 504803, 2011; in the data active = inhibition above about 36%;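 also: 0% = enzyme with DMSO and 100% = wells lacking enzyme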
TCR CD3 inh = inhibitors of human TCR-CD3 interaction, primary screen, biochemical, fluorescence, TAMRA-labeled TCR probe | inhibition, % at 9.4 µM | 360,000 tested, 0.37% active;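 also: recombinant mutant TCR 2C K166C tagged with TAMRA read by polarization; 0% = receptor in buffer alone and 100% = receptor with positive control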
Tn6 DDE FP = inhibitors of Tn6 peptide binding to fibrin DD(E), primary screen, biochemical, fluorescence polarization, human fibrin, Tn6 probe. Fibrinogen beta chain (Homo sapiens), P02675. Fibrin DD(E) TRITC-Tn6 fluorescence polarization displacement. inhibition, % at 8.3 µM. 370,000 tested, 0.21% active;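 active = inhibition above a per-campaign cutoff: mean of compounds within control limits plus 3 SD, cut at about 15% in these data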;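 also: 0% = median of all compound wells on the plate and 100% = blocking peptide control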
mABHD4 FP = ABHD4 inhibitors, primary screen, biochemical, fluorescence polarization, mouse. purified mABHD4, FP-Rh probe fluorescence polarization. inhibition, % at 8.92 µM. 370,000 tested, 0.54% active;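 active = inhibition exceeding the mean over every tested compound plus 3 SD, cut at about 30% in these data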;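 also: 0% = plate median of compound wells and 100% = S159A mutant with DMSO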
Target sequence (Q8VD66 whole entry, looked up): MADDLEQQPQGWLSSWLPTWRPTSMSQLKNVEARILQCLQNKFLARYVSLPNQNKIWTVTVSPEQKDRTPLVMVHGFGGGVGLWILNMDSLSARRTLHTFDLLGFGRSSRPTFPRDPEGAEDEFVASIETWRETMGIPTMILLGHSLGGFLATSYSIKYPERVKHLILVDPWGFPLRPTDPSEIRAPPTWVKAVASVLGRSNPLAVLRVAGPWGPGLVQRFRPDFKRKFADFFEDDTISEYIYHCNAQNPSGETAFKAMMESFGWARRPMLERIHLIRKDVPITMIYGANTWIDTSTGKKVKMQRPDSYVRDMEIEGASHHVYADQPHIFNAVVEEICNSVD
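system = mouse ABHD4 enzyme, wild type | medium = HEPES pH 7.0, NaCl, Pluronic buffer | also added = FP-Rh probe | incubation = Enzyme–compound pre-incubation 45 min, then probe 60 min, both 25 °C | technique = fluorescence polarization, excitation 525 nm, emission 598 nm, BODIPY TMR filters | controls = S159A mutant high control, sample median low control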
BSA probe FL = compounds interfering with TAMRA-BSA probe, counter-screen for TCR-CD3 interaction inhibitor project, biochemical, fluorescence, TAMRA-labeled BSA | TAMRA-labeled BSA probe fluorescence counterscreen | inhibition, % at 9.4 µM | 1,200 tested, 10% active | shares compounds with TCR CD3 inh | AID 652035, 2013; in the data active = inhibition above about 23%;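 also: 0% = buffer low control and 100% = reference high control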
TCR-CD3 inh conf = TCR-CD3 interaction inhibitors, retest, confirmation, biochemical, fluorescence, TAMRA-labeled TCR probe; shares compounds with TCR CD3 inh; TAMRA-labeled TCR probe fluorescence binding assay; inhibition, % at 9.4 µM; 1,200 tested, 48% active
* hit, by the source's call; nt = no result given. Rule as the data show it, unless noted: active = inhibition above about 19%; inactive = the rest.

SMILES | SIAE primary | DDE Tn7 FP inh | HTRA1 inh | TCR CD3 inh | Tn6 DDE FP | mABHD4 FP | BSA probe FL | TCR-CD3 inh conf
O=C(N/N=C/c1cc(Cl)cc([N+](=O)[O-])c1O)C1CC1 | 1.8 | -0.2 | 10.6 | 21.2* | -5.0 | 15.5 | -11.0 | 16.6
O=C(O)c1c[nH]c2c([N+](=O)[O-])cccc2c1=O | 1.3 | 4.2 | 3.6 | 23.7* | -4.7 | 9.2 | -5.1 | 22.8*
Nc1ncc(-c2ccc(F)cc2)nc1N1CCN(CCO)CC1 | 1.1 | 0.4 | nt | -0.2 | 11.7 | 3.7 | nt | nt
Cc1c(C(=O)O)cccc1[N+](=O)[O-] | 3.2 | -10.1 | 6.7 | -1.2 | 4.1 | -5.9 | nt | nt
Cc1nc(S/C(=C/c2ccc(OCc3ccc(C(=O)O)cc3)cc2)C(=O)O)n[nH]1 | -2.9 | 5.7 | -4.0 | 22.4* | 2.0 | -20.6 | -6.0 | 31.6*
C#CCNC(=O)C[C@H]1C[C@@]2(C(=O)OC)C(=C[C@H](C(C)C)O[C@@H]2C2CC2)N(CCC2=CCCCC2)C1=O | 6.7 | 0.8 | nt | nt | 1.5 | -3.4 | nt | nt
COc1ccc(N2CC(C(=O)N/N=C/c3c[nH]c4ccccc34)CC2=O)cc1 (configuration not stated) | 1.4 | 3.5 | 2.7 | 0.2 | -4.5 | 4.0 | nt | nt
CN(CCc1ccccn1)C(=O)Cn1nc(-c2ccccc2)ccc1=O | 5.3 | -2.7 | nt | nt | 9.9 | 4.7 | nt | nt
O=C(O)c1cccc(N2C(=O)/C(=C/c3ccc(SCc4ccc(Cl)cc4)o3)SC2=S)c1 | -5.1 | 2.0 | 0.7 | 19.6* | -7.8 | 32.2* | -15.6 | 6.9
Cc1cnc(C(=O)OCc2nc3ccsc3c(=O)[nH]2)cn1 | -3.1 | 2.0 | -0.8 | 28.2* | 4.2 | 5.5 | -13.4 | 16.3
COc1ccc(NC(=O)CSc2sc3c(O)cc(=O)[nH]c3c2C#N)c(OC)c1 | -3.9 | 0.6 | -7.4 | 28.7* | -13.0 | 4.8 | -5.8 | 20.1*
COc1ccc(C(=O)NC(=S)NNC(=O)c2ccc(O)cc2)cc1[N+](=O)[O-] | 3.3 | -3.5 | 4.2 | 28.1* | -5.4 | 13.4 | -1.9 | 27.6*
Brc1ccccc1Cn1nnc(-c2ccc(N3CCOCC3)cc2)n1 | 5.0 | -5.6 | nt | nt | -9.6 | -2.7 | nt | nt
CC(C)NC(=O)NNC(=O)c1nn(-c2ccc(F)cc2)ccc1=O | -2.4 | 3.2 | 8.2 | 20.5* | -4.9 | 0.0 | 0.3 | 15.4
CN(N)c1nc(-c2ccccc2)cc(-c2ccccc2)n1 | 7.1 | 3.9 | 7.3 | 2.0 | -4.7 | -3.1 | nt | nt
N#CCC(=O)Nc1ccc(C(=O)OCC(=O)Nc2cc(-c3ccccc3)nn2-c2ccccc2)cc1 | -34.1 | 1.5 | -64.8 | 52.3* | -3.7 | -12.0 | 14.1 | 21.3*
OC(c1ccc(F)cc1)c1nc(-c2ccncc2)cs1 (configuration not stated) | 0.9 | -4.5 | nt | 46.5* | -1.0 | 1.6 | 4.9 | 1.4
Cc1ccc(-c2nc3c(C)cc(Br)cn3c2Cc2ccsc2)cc1 | 3.4 | 8.3 | nt | 23.0* | 8.0 | 6.6 | 17.6 | 18.7
CCCCN(C)C(=O)c1oc(=O)c2ccccc2c1-c1ccc(C)cc1 | 1.6 | 6.0 | nt | nt | -4.7 | 1.1 | nt | nt
CC(C)(C)c1ccc(-c2nnc(SCC(=O)Nc3cccc4ccccc34)n2Cc2ccco2)cc1 | -13.2 | -4.6 | nt | nt | -2.9 | -18.3 | nt | nt
CC1=NN(C(=O)c2ccccc2F)C(O)(c2ccc(Cl)cc2)C1 (configuration not stated) | -4.2 | 10.6 | 21.9 | 22.5* | 0.0 | -0.2 | -9.5 | 18.1
C[C@@H](NC(=O)C[C@H]1CC[C@H]2[C@@H](COc3ccc(NC(=O)Nc4ccccc4)cc3C(=O)N2C)O1)c1ccccc1 | 0.8 | -0.1 | nt | nt | 3.2 | 13.4 | nt | nt
Nc1ccc(NC(=O)c2ccccc2)c2c1C(=O)c1ccccc1C2=O | 3.3 | -0.1 | 9.7 | -0.9 | -3.2 | 12.9 | nt | nt
Cc1ccc(C(=O)NNC(=O)c2cc3ccccc3cc2O)cc1 | 12.2 | -4.6 | 19.4 | 24.1* | -4.5 | 15.9 | 0.8 | 25.1*
COCCNC(=O)c1oc2ccc3c(c2c1C)C(O)CC(C)(C)O3 (configuration not stated) | -6.4 | -1.2 | 4.3 | 3.8 | 3.4 | -1.7 | nt | nt
SMILES | SIAE primary | DDE Tn7 FP inh | HTRA1 inh | TCR CD3 inh | Tn6 DDE FP | mABHD4 FP | BSA probe FL | TCR-CD3 inh conf
CCn1c(C)nc2cc(C(=O)NNC(=S)NC(=O)c3ccc(OC)cc3)ccc21 | 1.6 | 3.2 | 0.0 | 35.6* | 2.2 | -4.2 | -0.9 | 31.6*
CN(C(=O)c1cccc(S(=O)(=O)N2CCCC2)c1)C1CCCCC1 | 5.1 | -4.8 | 2.3 | 22.8* | 9.0 | 3.9 | 6.0 | 0.6
CN(C)S(=O)(=O)c1cccc(NC(=S)NNC(=O)c2cc3ccccc3cc2O)c1 | -13.8 | -0.3 | 25.4 | 23.1* | -13.4 | -26.3 | -10.7 | 12.6
Cc1cc([N+](=O)[O-])cc(/C=N\NC(=O)C2COc3ccccc3O2)c1O (configuration not stated) | 2.3 | 1.8 | 10.4 | 31.3* | 2.1 | 3.8 | -1.4 | 29.2*
CNC(=S)NNC(=O)c1cccn(Cc2cccc(Cl)c2)c1=O | 9.4 | 1.2 | -0.9 | 21.7* | 7.7 | 12.7 | -9.1 | 26.6*
O=C(NNC(=O)c1nn(-c2ccc(F)cc2)ccc1=O)Nc1cccc(Cl)c1 | 9.7 | 5.5 | nt | 34.4* | 9.0 | 1.3 | -14.3 | 25.6*
CN(C)c1ccc(C(=O)N/N=C/c2cc(Br)cc(Br)c2O)cc1 | -2.7 | -1.6 | nt | 33.0* | -3.4 | 20.4 | 0.1 | 42.5*
COc1cc(/C=N/NC(=O)C2(O)c3ccccc3-c3ccccc32)ccc1O | 10.0 | 0.5 | 6.6 | 1.2 | 1.7 | -0.8 | nt | nt
O=C(N/N=C/c1ccco1)c1cccc(N2CCCC2=O)c1 | 0.2 | 4.2 | 11.8 | 6.1 | 1.1 | 12.8 | nt | nt
COC(=O)[C@H](CC(C)C)N(CCc1cn(Cc2ccc(C)cc2)nn1)S(=O)(=O)c1ccc(F)cc1Br | 0.8 | 2.1 | nt | nt | -6.6 | -2.0 | nt | nt
COc1cccc2c(SCC(=O)N/N=C/c3ccc(O)c(O)c3)cc(C)nc12 | 5.0 | -5.3 | nt | 44.8* | -6.8 | 28.9 | -13.9 | 78.7*
COC(=O)[C@]12C[C@H](CC(=O)NCc3cccs3)C(=O)N(CCC3=CCCCC3)C1=C[C@H](C(C)C)O[C@@H]2C1CC1 | 4.0 | 6.5 | nt | nt | 0.4 | -2.7 | nt | nt
